# Screening data as filed in PubChem BioAssay.
# Shown are actives, neighbours in structure and some others; about 2.2% of the full set was active somewhere.
# ERp5 inh = ERp5 (human) disulfide isomerase inhibition. AID 651711. inhibition, % at 9.99 µM. ERp5 insulin aggregation, absorbance 650 nm, 90 min. Q15084. actives 0.05% (n = 350,000);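 active = mean replicate inhibition above about 25%, with every replicate also reaching it, limit read from the data, passing the limit was not always enough; inconclusive = only one of those two criteria met; inactive = neither criterion met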
# Target sequence (Q15084 whole entry, looked up): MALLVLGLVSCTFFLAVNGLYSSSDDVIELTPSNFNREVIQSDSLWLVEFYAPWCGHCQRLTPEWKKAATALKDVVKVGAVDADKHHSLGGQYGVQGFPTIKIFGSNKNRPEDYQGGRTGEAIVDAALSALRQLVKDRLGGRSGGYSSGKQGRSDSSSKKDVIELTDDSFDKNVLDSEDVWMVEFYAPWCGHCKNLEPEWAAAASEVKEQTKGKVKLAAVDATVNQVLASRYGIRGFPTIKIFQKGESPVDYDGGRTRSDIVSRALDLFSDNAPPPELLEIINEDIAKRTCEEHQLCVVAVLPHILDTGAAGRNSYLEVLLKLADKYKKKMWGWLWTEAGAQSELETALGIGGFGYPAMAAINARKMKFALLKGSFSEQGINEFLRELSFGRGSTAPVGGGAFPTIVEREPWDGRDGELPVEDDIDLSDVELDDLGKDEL
# PvdQ acylase = blocks Pseudomonas aeruginosa PvdQ acylase activity. AID 488965. inhibition, % at 10 µM. purified PvdQ acylase, fluorescence plate reader. actives 0.063% (n = 340,000); in the data active = inhibition above about 30%, passing the limit was not always enough; inconclusive = no clear call, values can overlap the other calls;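 also: 0% = vehicle neutral wells and 100% = reference inhibitor wells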
# PDI turbidity = PDI (human) enzyme inhibition. P07237. PDI insulin aggregation turbidity, A650, 90 min. inhibition, % at 10 µM. actives 0.052% (n = 350,000). AID 588391;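 active = mean inhibition across replicates of 30% or more, whatever share of single replicates reach that level; inconclusive = mean inhibition below 30% while every single replicate reaches 30%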
# Env fusion inh = HIV envelope-mediated fusion inhibition. actives 1.1% (n = 360,000). AID 651610. HeLa-JRFL Env/CEM21 cell fusion, luciferase. inhibition, % at 12.3 µM;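 active = mean replicate inhibition score of at least 50 and every replicate individually at or above 50; inconclusive = only one of the two criteria met; inactive = mean below 50 and not all replicates reaching 50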;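 also: 0% = plate neutral controls and 100% = maraviroc near 300 nM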
# FN deposition inh = fibronectin deposition inhibition. AID 743247. actives 0.086% (n = 350,000). inhibition, % at 12.6 µM. AH1F fibroblasts, Alexa488-fibronectin deposition fluorescence, overnight;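 active = mean inhibition across replicates of 30% or more, regardless of how many single replicates reach that level; inconclusive = mean under 30% yet at least half of replicates reach 30%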;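 also: positive control wells lacked labelled fibronectin entirely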
#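 Assay system: AH1F fibroblasts / Quantity: 10000 cells per well / Medium: DMEM plus 2% serum, read in PBS / Reagent: labelled fibronectin 24 nM / Dosing: single dose, pinned / Times: 1 h cell attachment, overnight exposure to compound and label / Signal: fluorescence, ex 485 nm, em 525 nm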
# rRNA inh HTS = inhibitors of bacterial rRNA selective over humanized ribosomes. E. coli WT GFP vs humanized-ribosome RFP mutants, fluorescence, 24 h; stronger effect = lower value; DMSO median 0, no signal -100. GFP signal change (wild-type ribosome), % (concentration not given with the values). actives 1.6% (n = 350,000);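 active = significant combined selectivity score with lowered wild-type GFP, culture density cut under 30%, mutant RFP and density less affected; inactive = any of these conditions unmet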
# Starred values were filed as active, the others as inactive; u = inconclusive; x = not tested or not shown; [ ] = another dose, or the depositor's remark.
SMILES,ERp5 inh,PvdQ acylase,PDI turbidity,Env fusion inh,FN deposition inh,rRNA inh HTS
Cc1ccc(S(=O)(=O)CCC(=O)OCc2ccc(Cl)cc2)cc1,5,12,-9,13,x,-26*
C[C@@H]1CN([C@@H](C)CO)C(=O)Cc2cc(NC(=O)Cc3cn(C)c4ccccc34)ccc2O[C@H]1CN(C)Cc1ccccc1,-1,x,x,-3[16.7 µM],-15,-1
O=C(O)c1ccc(N/N=C/c2ccc(-c3cc(Cl)ccc3Cl)o2)cc1,-1,-10,3,-85,3,-6
C[C@@H]1CN([C@@H](C)CO)C(=O)Cc2cc(NC(=O)c3ccncc3)ccc2O[C@@H]1CN(C)S(=O)(=O)c1cn(C)cn1,2,x,x,x,x,3
COc1ccc(/C=N/Nc2nc3ccccc3[nH]2)c(OC)c1OC,x,-10,2,-87,1,-27*
C[C@@H]1CN([C@H](C)CO)C(=O)c2cc(NC(=O)Cc3ccccc3)ccc2O[C@@H](C)CCCCO[C@@H]1CN(C)C(=O)c1ccccc1,-7,x,x,-16[16.7 µM],x,-3
Cc1cccc(C(C)C)c1NC(=O)c1ccc(CN(c2ccccc2)S(=O)(=O)c2ccccc2)cc1,x,2,-5,60*,3,x
C[C@@H]1CCCCO[C@@H](CN(C)Cc2ccc(C(=O)O)cc2)[C@H](C)CN([C@H](C)CO)C(=O)c2cc(NC(=O)CCC(F)(F)F)ccc2O1,-8,x,x,2[16.7 µM],x,0
O=C(C[C@@H]1C[C@@H]2c3cc(NC(=O)c4ccc5c(c4)OCO5)ccc3O[C@@H]2[C@@H](CO)O1)NCc1ccc(Oc2ccccc2)cc1,-1,x,x,71*[16.7 µM],31*,-3
Nc1ccc(N=Nc2ccccc2)c(N)n1,-1,4,12,-154,3,-24*
COc1cc(O)c(C(C)=O)c2c1C=CC(C)(C)O2,2,2,x,x,x,-2
O=C(c1cc(COc2ccc(F)cc2F)on1)N1CCCC(c2ccccc2)C1 (stereo unspecified),0,-9,9,0,x,-22*
O=c1oc(-c2ccccc2F)nc2scc(-c3ccccc3)c12,-4,x,5,64*,-4,x
O=C(NCCNS(=O)(=O)c1ccccc1)c1cc(OCC(F)(F)F)ccc1OCC(F)(F)F,x,13,-14,-92,6,x
CCCNC(=O)N1CC(=O)N2[C@H](CO)[C@@H](c3ccc(-c4ccc(C)cc4)cc3)[C@H]2C1,1,x,x,x,x,-2
COc1ccc2c(c1)-c1c(ssc1=S)C(C)(C)N2,x,6,0,62*,6,x
CCOC(=O)c1ccc(NC(=O)COc2ccccc2CNCCc2ccccc2)cc1,6,-4,-1,-37,11,-51
Cc1cccc(/C=C/C(=O)c2ccc([N+](=O)[O-])o2)c1,0,13,1,-82,65*,7
COCCn1c(SCC(=O)Nc2ccc(S(N)(=O)=O)cc2)nc2ccccc21,x,3,5,x,x,x
COc1ccc(CNC(=O)c2c(C)oc3c2C(=O)c2ccccc2C3=O)cc1,10,-1,0,64*,7,-32
O=C(CN1CCOCC1)N[C@H]1CC[C@@H](CCNC(=O)C2CCCC2)O[C@@H]1CO,2,x,x,-10[16.7 µM],-4,4
COc1cc(/C=C2\SC(=S)N(C(C(=O)O)c3ccccc3)C2=O)cc(OC)c1OC (stereo unspecified),-4,6,2,-3,-1,-26*
COc1ccc2c3c([nH]c2c1)[C@H](CO)N(C)CC31CCN(C(=O)c2cccnc2)CC1,x,x,x,x,x,3
COc1ccc(/C=N/Nc2nc(NCc3ccco3)nc(Nc3ccc(OC)cc3)n2)cc1,1,-11,-10,-32,14,-6
COC(=O)C1=C(C)N(Cc2cccc(C(F)(F)F)c2)C(=NCc2cccc(C(F)(F)F)c2)NC1c1ccc(Cl)cc1 (stereo unspecified),-2,x,x,u,-3,-44
SMILES,ERp5 inh,PvdQ acylase,PDI turbidity,Env fusion inh,FN deposition inh,rRNA inh HTS
C/C=C/c1ccc2c(c1)O[C@H](CN(C)C(=O)c1ccc(F)cc1)[C@H](C)CN([C@H](C)CO)S2(=O)=O,-6,x,x,-25[16.7 µM],-2,-11
O=C(C[C@H]1C[C@H]2c3cc(NC(=O)CC4CC4)ccc3O[C@H]2[C@H](CO)O1)NCC(F)(F)F,-3,x,x,2[16.7 µM],10,0
CCOC(=O)CC1(C)N(S(=O)(=O)c2ccc(C)cc2)c2ccccc2N1S(=O)(=O)c1ccc(C)cc1,-2,x,x,11,3,4
COc1ccccc1CNC(=O)C[C@H]1CC[C@H]2[C@@H](COC[C@@H](O)CN2Cc2cccc(-c3ccncc3)c2)O1,4,x,x,4[16.7 µM],4,-5
C[C@H](CO)N1C[C@H](C)[C@H](CN(C)S(=O)(=O)c2ccc(F)cc2)Oc2ccc(NS(=O)(=O)c3ccc(Cl)cc3)cc2CC1=O,-12,x,x,59*[16.7 µM],x,3
O=C(NC1=NCCS1)C1COc2ccccc2O1 (stereo unspecified),x,-10,6,98*,0,x
Cc1sc(NC(=O)Cc2ccc3c(c2)OCO3)nc1-c1ccc2c(c1)CCN2C(=O)c1ccccc1F,x,5,-4,74*,-17,x
COc1ccc(OC)c(/C=N/NC(=O)c2[nH]nc3c2CCc2ccccc2-3)c1,4,5,-17,-187,-1,6
COc1ccc(-c2csc(NC(=O)c3ccccc3F)n2)cc1,4,-5,-1,-7,-9,-10
COC(=O)C1=C(C)NC(C)=C(C(=O)OC)C1C(=O)OCC(=O)N1c2ccccc2CC1C (stereo unspecified),-3,-14,-3,-26,-2,-12*
COc1ccc(C(=O)N2C[C@@H]3[C@H](c4ccccc42)[C@@H](CO)N3Cc2ccccc2)cc1,-2,x,x,x,x,-6
O=C(NCc1ccccc1Cl)[C@H]1CCCN1C(=O)[C@H]1CCCN1C(=O)c1cccc2ccccc12,-1,x,x,15,-8,-23*
COCC(=O)Nc1ccc2c(c1)OC[C@H](C)N(Cc1ccccc1F)C[C@H](C)[C@H](OC)CN(C)C2=O,20,x,x,x,7,-4
O=C(Cc1csc(NC(=O)Nc2ccc(Cl)cc2)n1)NCc1cccnc1,2,-9,-12,1,1,-32*
O=C(C[C@@H]1CC[C@@H]2[C@H](COC[C@H](O)CN2CC2CCCC2)O1)NCC1CC1,-3,x,x,x,-5,0
Cc1cccc(N2CCN(S(=O)(=O)c3cn(C)cn3)CC2)c1C,-10,10,2,2,43*,7
